# Measured values taken from ChEMBL document CHEMBL3813661, “Humudifucol and Bioactive Prenylated Polyphenols from Hops (Humulus lupulus cv. "Cascade")” (J Nat Prod, 2016).
# How the values were obtained:
# [1] = target: T1, Polyunsaturated fatty acid 5-lipoxygenase (Homo sapiens, UniProt P09917); experiment: Inhibition of 5-LO in human polymorphonuclear leukocytes preincubated for 10 mins followed by addition of arachidonic acid as substrate measured after 10 mins by HPLC method; format: cell-based
# T1 sequence (P09917 whole entry): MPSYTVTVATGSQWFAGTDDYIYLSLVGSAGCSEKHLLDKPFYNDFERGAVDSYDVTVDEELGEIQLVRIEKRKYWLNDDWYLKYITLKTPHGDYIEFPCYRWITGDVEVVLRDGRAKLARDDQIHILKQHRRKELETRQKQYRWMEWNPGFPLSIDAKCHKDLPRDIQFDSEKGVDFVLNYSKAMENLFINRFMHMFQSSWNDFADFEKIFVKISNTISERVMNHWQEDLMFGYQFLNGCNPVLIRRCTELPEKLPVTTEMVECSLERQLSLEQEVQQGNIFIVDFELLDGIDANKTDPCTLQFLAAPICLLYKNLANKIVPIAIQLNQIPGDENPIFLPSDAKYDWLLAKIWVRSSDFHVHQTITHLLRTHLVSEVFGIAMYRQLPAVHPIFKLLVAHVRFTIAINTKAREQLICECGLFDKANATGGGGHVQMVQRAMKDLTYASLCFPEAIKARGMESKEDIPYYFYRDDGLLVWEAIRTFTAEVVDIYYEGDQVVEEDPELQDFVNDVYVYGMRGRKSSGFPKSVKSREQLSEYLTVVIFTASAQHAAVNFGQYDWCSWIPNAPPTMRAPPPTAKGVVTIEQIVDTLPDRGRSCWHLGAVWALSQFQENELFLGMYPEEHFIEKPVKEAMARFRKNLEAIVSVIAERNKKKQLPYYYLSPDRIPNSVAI
# [2] = target: T1, Polyunsaturated fatty acid 5-lipoxygenase; experiment: Inhibition of recombinant human 5-LO expressed in Escherichia coli MV1190 cells preincubated for 10 mins followed by addition of arachidonic acid as substrate measured after 10 mins by RP-HPLC method
# In short: (§1)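 Recombinant human 5-LO expressed at 27 °C in E. coli MV1190 and partially purified from the 40000g supernatant on ATP-agarose. Enzyme taken up in PBS with 1 mM EDTA plus 1 mM ATP and preincubated with compound on ice 10 min. After 30 s at 37 °C, 2 mM CaCl2 and 20 μM AA added for 10 min. Stopped with methanol, products measured by RP-HPLC. Mean ± SEM, 3–4 experiments.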
# [3] = target: T2, Prostaglandin E synthase (Homo sapiens) (UniProt O14684); experiment: Inhibition of mPGES-1 in microsomes of IL1-beta induced human A549 cells assessed as PGE2 formation by measuring enzyme residual activity at 10 uM preincubated for 15 mins followed by addition of PGH2 as substrate measured after 1 min by RP-HPLC method relative to control
# T2 sequence (whole entry): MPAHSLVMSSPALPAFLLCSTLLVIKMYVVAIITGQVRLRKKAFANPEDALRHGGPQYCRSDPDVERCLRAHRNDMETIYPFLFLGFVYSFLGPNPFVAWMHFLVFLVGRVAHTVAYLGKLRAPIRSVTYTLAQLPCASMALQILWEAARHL
# In short: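 Microsomes from A549 cells stimulated with IL-1β (1 ng/mL) for 48 h, diluted in 0.1 M potassium phosphate pH 7.4 with 2.5 mM glutathione. Compound or vehicle added for 15 min at 4 °C, then 20 μM PGH2 for 1 min at 4 °C. Stopped with FeCl2/citric acid containing 11β-PGE2. PGE2 measured by solid-phase extraction and RP-HPLC. Residual activity as % of control, mean ± SEM, 3–4 experiments.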
# [4] = target: T3, Polyunsaturated fatty acid 5-lipoxygenase (Homo sapiens) (UniProt P09917); experiment: Inhibition of 5-LO in human polymorphonuclear leukocytes assessed as residual activity at 10 uM preincubated for 10 mins followed by addition of arachidonic acid as substrate measured after 10 mins by HPLC method relative to control; format: cell-based
# T3 sequence (whole entry): T1 sequence (P09917 whole entry)
# [5] = target: T3, Polyunsaturated fatty acid 5-lipoxygenase (Homo sapiens); experiment: Inhibition of recombinant human 5-LO expressed in Escherichia coli MV1190 cells assessed as residual activity preincubated for 10 mins followed by addition of arachidonic acid as substrate measured after 10 mins by RP-HPLC method relative to control; in short: as §1
compound,measurement,setting,value
COc1cc(O)c(CC=C(C)C)c(O)c1C(=O)/C=C/c1ccc(O)cc1 [XANTHOHUMOL],IC50,[1]; read-out: IC50,2.9 µM
same,IC50,[2]; read-out: IC50,2.1 µM
same,Activity,[3],32.3%
CC(C)=CCc1c(O)cc(O)c2c1O[C@H](c1ccc(O)cc1)CC2=O,IC50,[1]; read-out: IC50,> 10 µM
same,IC50,[2]; read-out: IC50,> 10 µM
same,Activity,[4],87.5%
same,Activity,[5],66.7%
same,Activity,[3],56.5%
COc1cc2c(c(O)c1C(=O)/C=C/c1ccc(O)cc1)C=CC(C)(C)O2 [XANTHOHUMOL C],IC50,[1]; read-out: IC50,> 10 µM
same,IC50,[2]; read-out: IC50,> 10 µM
same,Activity,[4],56.8%
same,Activity,[5],58%
same,Activity,[3],35.3%
CC(C)=CCc1c(O)cc(O)c(-c2c(O)cc(O)c(CC=C(C)C)c2O)c1O,IC50,[1],Not Active
same,IC50,[2],Not Active
same,Activity,[3],40.2%
CC(C)=CCC1=C2O[C@@H](C(C)(C)O)C[C@@]2(O)C(=O)C(C(=O)CC(C)C)=C1O,IC50,[1],Not Active
same,IC50,[2]; read-out: IC50,> 10 µM
same,Activity,[5],90.8%
same,Activity,[3],52.7%
CC(C)=CCC1=C(O)[C@](O)(CC=C(C)C)C(=O)C(C(=O)CC(C)C)=C1O,IC50,[1]; read-out: IC50,> 10 µM
same,IC50,[2]; read-out: IC50,9.3 µM
same,Activity,[4],63.1%
same,Activity,[3],49.7%
CC(C)=CCC1(O)C(=O)C(CC=C(C)C)(CC=C(C)C)C(=O)C(C(=O)C(C)C)=C1O (stereo not drawn),IC50,[1]; read-out: IC50,> 10 µM
same,IC50,[2]; read-out: IC50,5.9 µM
same,Activity,[4],57.5%
same,Activity,[3],32.8%
